These results are taken from ChEMBL document CHEMBL1123789, “Synthesis of beta-carboline-benzodiazepine hybrid molecules: use of the known structural requirements for benzodiazepine and beta-carboline binding in designing a novel, high-affinity ligand for the benzodiazepine receptor” (J Med Chem, 1987).

SMILES strings stand for the structures. Where only a bound is given, the exact number is not on record here.

The target in test [1] is T1, GABA-A receptor; anion channel (Mus musculus) (UniProt Q8BHJ7+P26048+Q8QZW7+P50571+Q9R0Y8+P22723+A2AMW3+P62812+Q9JLF1+P26049+P22933+Q9D6F4+P63080+P27681+P16305). The test is described as follows: In vivo binding of [3H]flunitrazepam to GABA-A benzodiazepine receptor of mouse hippocampus after maximal Diazepam (10 mg/kg, 40 min). The class given is organism-based. In a few lines:
(§1)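 Nonspecific in vivo binding. Diazepam 10 mg/kg was given to male Swiss mice 40 min before iv [3H]flunitrazepam (200 µCi/kg) and 60 min before decapitation. Cerebellum, cortex and hippocampus were homogenized in cold 50 mM Tris-HCl pH 7.4. Crude homogenate (12 mg wet tissue) was filtered on GF/B and counted, as pCi/mg wet tissue.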

Test [2] has as its target GABA-A receptor; anion channel. The test is described as follows: Displacement of [3H]flunitrazepam from GABA-A benzodiazepine receptor of rat cerebral cortex membrane. Format: tissue-based. A digest of the protocol: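 Rat cerebral cortex homogenised in ice-cold 50 mM Tris-HCl pH 7.4, washed by centrifugation, frozen at -20 °C ≥24 h. Filtration on glass fibre, scintillation counting, duplicates; IC50 by Hofstee analysis.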

Test [3] addresses GABA-A receptor; anion channel. The test is described as follows: Displacement of [3H]beta-CCE from GABA-A benzodiazepine receptor of rat cerebral cortex membranes. Format: cell membranes, Membrane. In a few lines:
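Rat cerebral cortex membranes, washed in 50 mM Tris-HCl pH 7.4, stored at −20 °C for at least 24 h. 60 µg protein incubated 60 min at 0 °C with 0.4 nM [3H]-β-CCE (final) and test compound from 5×10^-10 to 10^-5 M. Nonspecific binding was defined with 1 µM unlabeled β-CCE. Bound ligand collected by GF/B filtration and counted by scintillation. Duplicates; IC50 from Hofstee analysis.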

Test [4] addresses T1, GABA-A receptor; anion channel (Mus musculus). The test is described as follows: In vivo binding of [3H]flunitrazepam to GABA-A benzodiazepine receptor of mouse cortex after maximal Diazepam (10 mg/kg, 40 min). The class given is organism-based. In a few lines: as §1
Test [5] has the same target. The test is described as follows: In vivo displacement of [3H]flunitrazepam to GABA-A benzodiazepine receptor of mouse cerebellum at 10 mg/kg, 10 min. Format: organism-based. Details: dose 10 mg/kg. In a few lines:
(§2)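 Male Swiss mice received [3H]flunitrazepam 200 µCi/kg iv via tail vein. Test compound, 10 mg/kg suspended in Tween 80, was given 10 min later and 10 min before decapitation. Cerebellum, cortex and hippocampus were homogenized in cold 50 mM Tris-HCl pH 7.4. Crude homogenate (12 mg wet tissue) was filtered on GF/B and counted, as pCi/mg wet tissue.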

Test [6] has the same target. The test is described as follows: In vivo total binding of [3H]flunitrazepam (200uCi/kg, 20 min) to GABA-A benzodiazepine receptor of mouse cerebellum. The class given is organism-based. A digest of the protocol:
(§3)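 Male Swiss mice received [3H]flunitrazepam 200 µCi/kg in saline via tail vein, 20 min before decapitation. Cerebellum, cortex and hippocampus were dissected on ice and homogenized in ice-cold 50 mM Tris-HCl pH 7.4. Two 600-µL aliquots (12 mg wet tissue) were filtered on GF/B, washed twice and counted. Results given as pCi/mg wet tissue.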

The target is the same in test [7]. The test is described as follows: In vivo binding of [3H]flunitrazepam to GABA-A benzodiazepine receptor of mouse cerebellum after maximal Diazepam (10mg/kg, 40 min). Format: organism-based. A digest of the protocol:
as §1

Test [8] has the same target. The test is described as follows: In vivo total binding of [3H]flunitrazepam (200uCi/kg, 20 min) to GABA-A benzodiazepine receptor of mouse hippocampus. Format: organism-based. A digest of the protocol: as §3
Test [9] shares this target. The test is described as follows: In vivo total binding of [3H]flunitrazepam (200uCi/kg, 20 min) to GABA-A benzodiazepine receptor of mouse cortex. The class given is organism-based. A digest of the protocol: as §3
Test [10] has the same target. The test is described as follows: In vivo displacement of [3H]flunitrazepam to GABA-A benzodiazepine receptor of mouse hippocampus at 10 mg/kg, 10 min. Format: organism-based. Details: dose 10 mg/kg. A digest of the protocol:
as §2

Test [11] has the same target. The test is described as follows: In vivo displacement of [3H]flunitrazepam to GABA-A benzodiazepine receptor of mouse cortex at 10 mg/kg, 10 min. Format: organism-based. Details: dose 10 mg/kg. A digest of the protocol: as §2

As to `O=c1[nH]c2ccccc2c(=O)n2cc3nc4ccccc4c-3cc12`, the results for the Binding in test [1], in [4] and in [7] were 25.6 pCi mg-1, 26.7 pCi mg-1 and 24.1 pCi mg-1, respectively. The IC50 came out at 23 nM in test [2] and 47 nM in [3]. In addition, the Total binding is 78.8 pCi mg-1 in test [5]; 71.2 pCi mg-1 in test [6]; 95.5 pCi mg-1 in [8]; 85 pCi mg-1 in test [9]; 96.8 pCi mg-1 in test [10]; 88 pCi mg-1 in [11].

For `O=C1Nc2ccccc2CN2Cc3[nH]c4ccccc4c3CC12` (stereo unspecified), the IC50 in test [2] and in test [3] was greater than 100000 nM throughout.

On to `CCOC(=O)C1=CC2c3ccccc3NC2C=N1` (stereo unspecified), for which the IC50 in test [2] amounted to 2.5 nM; in test [3], 6 nM.

For `O=C1Nc2ccccc2Cn2cc3nc4ccccc4c-3cc21`, the half-inhibitory concentration (IC50) in test [2] came to 6000 nM; in test [3], 2000 nM.

Turning to `O=C1Nc2ccccc2C(=O)N2Cc3[nH]c4ccccc4c3CC12` (stereo unspecified), the IC50 in test [2] and in test [3] was greater than 100000 nM in each case.

On to `CN1C(=O)CN=C(c2ccccc2F)c2cc([N+](=O)[O-])ccc21` [FLUNITRAZEPAM], for which the IC50 came out at 3 nM in [2] and 8 nM in test [3].
